What was measured:
Assay type in all cases: functional
[1] = tested on: HT-29; assay: Growth inhibition of human HT-29 cells after 48 hrs by SRB assay; conditions: HT-29, 48 h
In short: (§1)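 NCI five-dose screen across about 60 human tumour cell lines, at 10-fold dilutions from 10^-4 to 10^-8 M with 48 h continuous exposure, read by SRB. Percent growth used time-zero, untreated control and treated absorbances. GI50 was the concentration giving 50% lower net protein increase than controls. Values beyond the tested range were reported as more or less than the maximum or minimum concentration.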

[2] = tested on: SNB-75; assay: Growth inhibition of human SNB75 cells after 48 hrs by SRB assay; conditions: SNB-75, 48 h; in short: as §1
[3] = tested on: SK-MEL-28; assay: Growth inhibition of human SK-MEL-28 cells after 48 hrs by SRB assay; conditions: SK-MEL-28, 48 h; in short: as §1
[4] = tested on: SK-MEL-5; assay: Growth inhibition of human SK-MEL-5 cells after 48 hrs by SRB assay; conditions: SK-MEL-5, 48 h; in short: as §1
[5] = tested on: UACC-62; assay: Growth inhibition of human UACC62 cells after 48 hrs by SRB assay; conditions: UACC-62, 48 h; in short: as §1
[6] = tested on: SK-MEL-5; assay: Anticancer activity against human SK-MEL-5 cells assessed as cell growth at 10 uM after 48 hrs by SRB assay; conditions: SK-MEL-5, 48 h, read-out: Activity
In short: (§2)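 US NCI one-dose screen across about 60 human tumour cell lines. A single concentration of 10^-5 M was applied with 48 h continuous exposure. The end point was sulforhodamine B protein staining, read spectrophotometrically. Results are given as percent growth of treated cells relative to untreated controls.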

[7] = Anticancer activity against human NCI60 cells assessed as cell growth at 10 uM after 48 hrs by SRB assay; conditions: NCI60, 48 h, read-out: Activity; in short: as §2
[8] = tested on: HL-60(TB); assay: Growth inhibition of human HL-60(TB) cells after 48 hrs by SRB assay; conditions: HL-60, 48 h
In short: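 Five-dose NCI-60 assay at 10-fold dilutions, 10^-4 to 10^-8 M, 48 h continuous exposure; SRB protein staining. Absorbance at time zero, untreated control and each concentration gives percent growth. GI50 is the concentration giving 50% lower net protein increase than controls. Values beyond the range tested are reported as above or below the extreme concentration.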

[9] = Growth inhibition of human […] cells after 48 hrs by SRB assay; in short: as §1
[10] = tested on: SR; assay: Anticancer activity against human SR cells assessed as cell growth at 10 uM after 48 hrs by SRB assay; conditions: read-out: Activity; in short: as §2

SMILES | GI50 [1] [nM] | GI50 [2] [nM] | TGI ([2]; read-out: pTGI (converted)) [nM] | GI50 [3] [nM] | GI50 [4] [nM] | TGI ([4]; read-out: pTGI (converted)) [nM] | GI50 [5] [nM] | TGI ([5]; read-out: pTGI (converted)) [nM] | growth at 10 µM [6] [%] | growth at 10 µM [7] [%] | GI50 [8] [nM] | TGI ([8]; read-out: pTGI (converted)) [nM] | GI50 [9] [nM] | TGI ([9]; read-out: pTGI (converted)) [nM] | growth at 10 µM [10] [%]
O=C1N=C(N2N=C(c3ccccc3)CC2c2ccccc2O)/C(=C/c2ccc(O)cc2)S1 (stereo unspecified) | 1910 | 1950 | 5250 | 1780 | 1700 | 3310 | 1700 | 3310 | -96.3 | 1.13 | 1660 | 4900 | 1860 | 4470 | –
O=C1N=C(N2N=C(c3ccccc3)CC2c2ccccc2O)S/C1=C\c1ccccc1Cl (stereo unspecified) | – | – | – | – | – | – | – | – | – | 102 | – | – | – | – | 45.6
